Experimental data: ChEMBL document CHEMBL1649161, “Pharmacokinetics of EDP-420 after ascending single oral doses in healthy adult volunteers” (Antimicrob Agents Chemother, 2009)
Values after ≈ are worked out from the molar mass of the structure shown.

Legend:
Legionella sp. = test: Antimicrobial activity against Legionella sp.; type: functional
Homo sapiens [1] = test: Toxicity in healthy human assessed as changes in prothrombin time at 100 to 1200 mg, po administered as single dose; type: organism-based; conditions: in vivo
Summary of the method: (§1)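 Randomized, double-blind, placebo-controlled single ascending dose study with eight subjects per group (6 drug, 2 placebo of microcrystalline cellulose). Subjects were fasted before dosing. Safety labs were done at 120 h, with a full chemistry panel also at 72 and 96 h for the top dose. Final evaluation on day 8–10, with adverse events recorded.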

Streptococcus pneumoniae [2] = test: Antimicrobial activity against macrolide-resistant Streptococcus pneumoniae carrying mefA and/or ermB genes; type: functional
[3] = Half life in healthy human plasma at 800 mg, po administered as single dose measured after 120 hrs; type: ADME, organism-based
[4] = Cmax in healthy human plasma at 400 mg, po administered as single dose measured after 120 hrs; type: ADME, organism-based; parameters: dose 400 mg, route oral
Summary of the method: (§2)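 Healthy adults (n = 6 per dose) took a single oral suspension fasted (8 h before, 4 h after). Plasma was sampled from 0.25 to 120 h postdose and quantified by validated LC-MS/MS after acetonitrile precipitation (LLOQ 1 ng/ml). Cmax was read directly from observed concentration–time data; the group mean was reported.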

[5] = Apparent volume of distribution in healthy human plasma at 200 mg, po administered as single dose measured after 120 hrs; type: ADME, organism-based
[6] = Elimination rate constant in healthy human plasma at 400 mg, po administered as single dose measured after 120 hrs; type: ADME, organism-based
[7] = AUC (0 to infinity) in healthy human plasma at 400 mg, po administered as single dose measured after 120 hrs; type: ADME, organism-based; parameters: dose 400 mg, route oral, time infinity
Summary of the method: (§3)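 Healthy adults (6 per dose group) received a single oral suspension after an 8-h fast, with food withheld 4 h. EDTA blood was drawn predose to 120 h. Plasma was protein-precipitated with ACN and assayed by LC-MS/MS (clarithromycin internal standard; range 1–1,000 ng/ml). AUC0-last was computed by linear-up/log-down trapezoid; AUC0-∞ added Clast/λz. Values are noncompartmental means.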

[8] = Renal clearance in healthy human at 400 mg, po administered as single dose measured after 48 hrs; type: ADME, organism-based, Kidney; conditions: in vivo, read-out: CL_renal (converted)
Summary of the method: (§4)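 Healthy adults (6 active per dose) got a single oral suspension dose after an 8-h fast, with food withheld 4 h. Urine over 0–48 h in intervals and serial EDTA plasma were assayed by validated LC-MS/MS, with plasma calibration from 1 to 1,000 ng/ml. CLR = Ae0-48 (urine volume × concentration summed) divided by plasma AUC0-48.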

[9] = Renal clearance in healthy human assessed as cumulative fraction excreted unchanged in urine at 800 mg, po administered as single dose measured after 48 hrs; type: ADME, organism-based; conditions: read-out: Fraction Recovered in urine
Summary of the method: (§5)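 Urine collected predose and over 0–2, 2–4, 4–6, 6–8, 8–12, 12–24 and 24–48 h after a single oral suspension dose, given after an 8-h fast with no food for 4 h after. Volumes measured, stored at −20°C, EDP-420 quantified by LC-MS/MS. fe0-48 = Ae0-48/dose × 100%, where Ae0-48 is the sum of volume × concentration over the intervals. Six active subjects per dose.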

[10] = AUC (0 to last) in healthy human plasma at 400 mg, po administered as single dose measured after 120 hrs; type: ADME, organism-based; parameters: dose 400 mg, route oral, time 0 - last; summary of the method: as §3
[11] = Elimination rate constant in healthy human plasma at 200 mg, po administered as single dose measured after 120 hrs; type: ADME, organism-based
[12] = Cmax in healthy human plasma at 100 mg, po administered as single dose measured after 120 hrs; type: ADME, organism-based; parameters: dose 100 mg, route oral; summary of the method: as §2
[13] = Apparent volume of distribution in healthy human plasma at 1200 mg, po administered as single dose measured after 120 hrs; type: ADME, organism-based
[14] = Cmax in healthy human plasma at 800 mg, po administered as single dose measured after 120 hrs; type: ADME, organism-based; parameters: dose 800 mg, route oral; summary of the method: as §2
[15] = Renal clearance in healthy human at 800 mg, po administered as single dose measured after 48 hrs; type: ADME, organism-based, Kidney; conditions: in vivo, read-out: CL_renal (converted); summary of the method: as §4
Homo sapiens [16] = test: Renal clearance in healthy human assessed as cumulative amount excreted in urine at 100 mg, po administered as single dose measured after 48 hrs; type: ADME, organism-based; conditions: in vivo
Summary of the method: (§6)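 Healthy adults (6 per dose) received a single fasted oral suspension dose. Urine was collected predose and over 0–2, 2–4, 4–6, 6–8, 8–12, 12–24 and 24–48 h intervals, volumes were recorded, and aliquots were stored at −20°C. Samples were assayed by LC-MS/MS. Ae0-48 is the summed volume × concentration over all intervals; the mean was reported.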

[17] = AUC (0 to last) in healthy human plasma at 1200 mg, po administered as single dose measured after 120 hrs; type: ADME, organism-based; parameters: dose 1200 mg, route oral, time 0 - last; summary of the method: as §3
[18] = Half life in healthy human plasma at 400 mg, po administered as single dose measured after 120 hrs; type: ADME, organism-based
[19] = AUC (0 to last) in healthy human plasma at 200 mg, po administered as single dose measured after 120 hrs; type: ADME, organism-based; parameters: dose 200 mg, time 0 - last, route oral; summary of the method: as §3
Homo sapiens [20] = test: Toxicity in healthy human assessed as incidence of adverse events at 100 to 1200 mg, po administered as single dose; type: organism-based; conditions: in vivo; summary of the method: as §1
[21] = Elimination rate constant in healthy human plasma at 1200 mg, po administered as single dose measured after 120 hrs; type: ADME, organism-based
Homo sapiens [22] = test: Renal clearance in healthy human assessed as cumulative amount excreted in urine at 400 mg, po administered as single dose measured after 48 hrs; type: ADME, organism-based; conditions: in vivo; summary of the method: as §6
[23] = Apparent volume of distribution in healthy human plasma at 800 mg, po administered as single dose measured after 120 hrs; type: ADME, organism-based
Streptococcus pneumoniae [24] = test: Antimicrobial activity against Streptococcus pneumoniae; type: functional
[25] = AUC (0 to last) in healthy human plasma at 100 mg, po administered as single dose measured after 120 hrs; type: ADME, organism-based; parameters: dose 100 mg, route oral, time 0 - last; summary of the method: as §3
[26] = AUC (0 to infinity) in healthy human plasma at 800 mg, po administered as single dose measured after 120 hrs; type: ADME, organism-based; parameters: dose 800 mg, route oral, time infinity; summary of the method: as §3
[27] = Elimination rate constant in healthy human plasma at 800 mg, po administered as single dose measured after 120 hrs; type: ADME, organism-based
[28] = Tmax in healthy human plasma at 800 mg, po administered as single dose measured after 120 hrs; type: ADME, organism-based
Summary of the method: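 Fasted healthy adults (n = 6 per group) took one oral suspension dose. Plasma was sampled from predose through 0.25–120 h postdose and measured by validated LC-MS/MS (lower limit 1 ng/ml). Tmax was read directly from observed concentration–time data using actual sampling times and reported as median with range.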

Homo sapiens [29] = test: Toxicity in healthy human assessed as changes in gamma-glutamyl transpeptidase level at 100 to 1200 mg, po administered as single dose; type: organism-based; conditions: in vivo; summary of the method: as §1
Homo sapiens [30] = test: Renal clearance in healthy human assessed as cumulative amount excreted in urine at 200 mg, po administered as single dose measured after 48 hrs; type: ADME, organism-based; conditions: in vivo; summary of the method: as §6
[31] = Renal clearance in healthy human assessed as cumulative fraction excreted unchanged in urine at 200 mg, po administered as single dose measured after 48 hrs; type: ADME, organism-based; conditions: read-out: Fraction Recovered in urine
Summary of the method: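 After a single oral fasted suspension dose in healthy adults (6 per group), urine was collected in intervals to 48 h and measured by LC-MS/MS. fe0-48 = Ae0-48 (summed interval volume × concentration) / dose × 100%; the mean was reported.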

[32] = Renal clearance in healthy human assessed as cumulative fraction excreted unchanged in urine at 400 mg, po administered as single dose measured after 48 hrs; type: ADME, organism-based; conditions: read-out: Fraction Recovered in urine; summary of the method: as §5

## CC[C@H]1OC(=O)[C@H](C)C(=O)[C@H](C)[C@@H](O[C@@H]2O[C@H](C)C[C@H](N(C)C)[C@H]2O)[C@@]2(C)C[C@@H](C)/C(=N\C(C)=O)[C@H](C)[C@@H](OC/C(=N\OCc3ccc(-n4cccn4)nc3)CO2)[C@]1(C)O [MODITHROMYCIN]
Legionella sp.
  MIC90: 0.031 mg/L (≈ 0.0369 µM)
Homo sapiens [1]
  Activity: Non-toxic
Streptococcus pneumoniae [2]
  MIC: 0.25 mg/L (≈ 0.297 µM)
[3]
  half-life: 17.6 h
[4]
  Cmax: 0.542 µg/mL
[5]
  Vd/F: 589 L
[6]
  k el at 120 h: 1.22e-05 s⁻¹
[7]
  AUC(0-inf): 14.4 µg·h/mL
[8]
  CL renal at 48 h: 58 mL/min
[9]
  dose excreted at 48 h: 11.4%
[10]
  AUC(0-t) at 120 h: 14.3 µg·h/mL
[11]
  k el at 120 h: 1.22e-05 s⁻¹
[12]
  Cmax: 0.196 µg/mL
[13]
  Vd/F: 909 L
[14]
  Cmax: 1.07 µg/mL
[15]
  CL renal at 48 h: 57.5 mL/min
Homo sapiens [16]
  Amount Recovered in urine: 8.57 mg
[17]
  AUC(0-t) at 120 h: 37.4 µg·h/mL
[18]
  half-life: 15.8 h
[19]
  AUC(0-t) at 120 h: 7.65 µg·h/mL
Homo sapiens [20]
  Activity: 16.7%
[21]
  k el at 120 h: 9.56e-06 s⁻¹
Homo sapiens [22]
  Amount Recovered in urine: 41.9 mg
[23]
  Vd/F: 601 L
Streptococcus pneumoniae [24]
  MIC: 0.25 mg/L (≈ 0.297 µM)
[25]
  AUC(0-t) at 120 h: 3.4 µg·h/mL
[26]
  AUC(0-inf): 33.9 µg·h/mL
[27]
  k el at 120 h: 1.09e-05 s⁻¹
[28]
  Tmax: 4.26 h
Homo sapiens [29]
  Activity: Non-toxic
Homo sapiens [30]
  Amount Recovered in urine: 24.5 mg
[31]
  dose excreted at 48 h: 12.3%
[32]
  dose excreted at 48 h: 10.5%
